Test results as given in publication PMC10693930 (Biochemistry, 2023).

Tests used:
Type in all cases: biochemical
[1] = molecular target: T1, WT SaPC (Staphylococcus aureus, UniProt A0A0H3JRU9); assay: Pyruvate carboxylation assay; conditions: for EC50: Ka (apparent activation constant)
[2] = molecular target: T2, K46A SaPC (Staphylococcus aureus, UniProt A0A0H3JRU9, K46A); assay: Pyruvate carboxylation assay
[3] = molecular target: T3, E418A SaPC (Staphylococcus aureus, UniProt A0A0H3JRU9, E418A); assay: Pyruvate carboxylation assay; conditions: up to 4 mM acetyl-CoA and 30 mM CoA
[4] = molecular target: T4, R21A SaPC (Staphylococcus aureus, UniProt A0A0H3JRU9, R21A); assay: Pyruvate carboxylation assay
[5] = molecular target: T5, K411A SaPC (Staphylococcus aureus, UniProt A0A0H3JRU9, K411A); assay: Pyruvate carboxylation assay
[6] = molecular target: T1, WT SaPC; assay: ADP phosphorylation assay
[7] = molecular target: T5, K411A SaPC; assay: ADP phosphorylation assay
[8] = molecular target: T1, WT SaPC; assay: Pyruvate carboxylation inhibition assay with CT domain inhibitors
Outline: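 WT SaPC (5 μg/mL) was pre-incubated with inhibitor and acetyl-CoA, and the reaction was started with 10× substrate mix (final 25 mM NaHCO3, 2.5 mM ATP, 12 mM pyruvate). MDH-coupled (10 U/mL MDH, 0.12 mM NADH); change in A340 monitored. Inhibitor 0–1 mM or 0–50 mM by compound. MDH-only controls. Triplicate; SD of three trials.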

[9] = molecular target: T4, R21A SaPC; assay: Pyruvate carboxylation inhibition assay with CT domain inhibitors; conditions: 2.5 mM acetyl-CoA vs none
[10] = molecular target: T2, K46A SaPC; assay: as above; conditions: 2.5 mM acetyl-CoA vs none
[11] = molecular target: T3, E418A SaPC; assay: as above
[12] = Acyl-CoA + 20 mM L-aspartate, Table 1

Row | Structure (SMILES) | h (Hill coefficient) [1, 12] | h (Hill coefficient) ([1]; Acyl-CoA alone, Table 1) | EC50 [1, 12] | EC50 ([1]; WT SaPC, Table 2 series) | increase of apparent Ka in the presence of L-aspartate ([1]; WT SaPC, 20 mM L-aspartate vs none) | EC50 [2] | activation of pyruvate carboxylation [3] | EC50 [4] | EC50 [5] | EC50 [6] | EC50 [7] | change of potency in the presence of acetyl-CoA ([8]; SaPC, CT domain inhibitors) | increase in the IC50 for oxalate inhibition ([8]; WT SaPC, acetyl-CoA at ~7 times the Ka value (10 μM, Figure 6C)) | increase in the IC50 for oxalate inhibition ([8]; WT SaPC, in the presence of CoA (500 μM, Figure 6B)) | change of the IC50 for oxalate inhibition ([8]; WT SaPC, in the presence of L-aspartate (5 mM, Figure 6B)) | increase in the IC50 for oxalate inhibition ([8]; WT SaPC, saturating acetyl-CoA vs none) | increase in the IC50 for oxalate inhibition [9] | increase in the IC50 for oxalate inhibition [10] | inhibition of pyruvate carboxylation [11] | change of inhibition in the presence of acetyl-CoA ([11]; 500 μM acetyl-CoA)
1 | CC(C)(COP(=O)(O)OP(=O)(O)OC[C@H]1O[C@@H](n2cnc3c(N)ncnc32)[C@H](O)[C@@H]1OP(=O)(O)O)[C@@H](O)C(=O)NCCC(=O)NCCS [CoA] | 1.8 ± 0.2 | 1.4 ± 0.2 | 130 ± 10 µM | 49 ± 7 µM | ~ 4 fold | 1500 ± 100 µM | unresponsive to activation | 1800 ± 53 µM | 100 ± 4.8 µM | 320 ± 30 µM | 420 ± 30 µM |  |  |  |  |  |  |  |  | 
2 | O=C(O)C(=O)O [oxalate] |  |  |  |  |  |  |  |  |  |  |  | significantly reduced potency | ~ 6 fold | ~ 13 fold | did not alter | > 20 fold | 8 fold | 8 fold | inhibited | unchanged
